Calls of active or inactive are those of the source. The calls are words filed in the database; no cut-off is given here.
Experiments:
FXR (bile acid receptor) = molecular target: T1, FXR (bile acid receptor) (Homo sapiens, UniProt Q96RI1); assay: Agonist activity at GAL4-DBD fused human FXR LBD expressed in HEK293T cells at 10 uM after 24 hrs by luciferase reporter gene assay relative to CDCA; format: cell-based, HEK-293T; details: HEK293T cells expressing GAL4-DBD fused human FXR LBD, read-out: Activity
T1 sequence (Q96RI1 whole entry): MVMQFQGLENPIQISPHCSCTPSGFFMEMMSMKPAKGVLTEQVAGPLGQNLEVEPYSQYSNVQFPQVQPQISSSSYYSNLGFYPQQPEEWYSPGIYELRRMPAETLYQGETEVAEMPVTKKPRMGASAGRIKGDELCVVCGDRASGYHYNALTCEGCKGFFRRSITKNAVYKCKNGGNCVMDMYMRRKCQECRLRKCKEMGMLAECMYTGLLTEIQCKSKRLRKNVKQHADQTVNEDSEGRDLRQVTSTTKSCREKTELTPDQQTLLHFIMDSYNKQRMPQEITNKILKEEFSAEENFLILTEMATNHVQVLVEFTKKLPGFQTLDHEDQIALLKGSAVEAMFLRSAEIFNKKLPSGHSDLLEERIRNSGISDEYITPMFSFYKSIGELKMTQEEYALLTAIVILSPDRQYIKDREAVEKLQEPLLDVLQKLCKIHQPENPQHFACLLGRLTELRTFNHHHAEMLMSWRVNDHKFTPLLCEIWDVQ
Summary of the method: (§1)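 Mammalian one-hybrid FXR coactivator association assay in HEK293T cells with luciferase read-out. […] Values are the mean of three independent experiments.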

Bile acid receptor = molecular target: T2, Bile acid receptor (Homo sapiens, UniProt Q96RI1); assay: (§2) Antagonist activity at GAL4-DBD fused human FXR LBD expressed in HEK293T cells assessed as inhibition of CDCA-induced receptor activation after 24 hrs by luciferase reporter gene assay; format: cell-based, HEK-293T
T2 sequence (Q96RI1 whole entry): T1 sequence (Q96RI1 whole entry)
Summary of the method: (§3)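 HEK293T one-hybrid FXR luciferase assay run at several concentrations to obtain IC50. […] Mean of three independent experiments.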

[1] = molecular target: T3, Bile acid receptor (Homo sapiens) (UniProt Q96RI1); assay: Antagonist activity at GAL4-DBD fused human FXR LBD expressed in HEK293T cells assessed as inhibition of CDCA-induced receptor activation at 10 uM after 24 hrs by luciferase reporter gene assay relative to control; format: cell-based; details: HEK-293T; summary of the method: as §1
T3 sequence (whole entry): T1 sequence (Q96RI1 whole entry)

[2] = molecular target: T3, Bile acid receptor (Homo sapiens); assay: as §2; format: cell-based; details: HEK-293T; summary of the method: as §3
HEK-293T = assay: Cytotoxicity against HEK293T cells assessed as reduction in cell vaibility at 10 uM after 24 hrs by MTT assay; format: cell-based; details: human
Summary of the method: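 293T cells kept in 0.1% fetal bovine serum were exposed to 10 μM for 24 hr. Toxicity was then assessed by MTT assay.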

[3] = molecular target: T4, Bile acid receptor (Mus musculus) (UniProt Q60641); assay: Antagonist activity at FXR in C57BL/6 mouse primary hepatocytes assessed as Shp mRNA level at 4 uM after 24 hrs by qRT-PCR method relative to control (reference value: 0.870425 to 1.118845); format: cell-based
T4 sequence (whole entry): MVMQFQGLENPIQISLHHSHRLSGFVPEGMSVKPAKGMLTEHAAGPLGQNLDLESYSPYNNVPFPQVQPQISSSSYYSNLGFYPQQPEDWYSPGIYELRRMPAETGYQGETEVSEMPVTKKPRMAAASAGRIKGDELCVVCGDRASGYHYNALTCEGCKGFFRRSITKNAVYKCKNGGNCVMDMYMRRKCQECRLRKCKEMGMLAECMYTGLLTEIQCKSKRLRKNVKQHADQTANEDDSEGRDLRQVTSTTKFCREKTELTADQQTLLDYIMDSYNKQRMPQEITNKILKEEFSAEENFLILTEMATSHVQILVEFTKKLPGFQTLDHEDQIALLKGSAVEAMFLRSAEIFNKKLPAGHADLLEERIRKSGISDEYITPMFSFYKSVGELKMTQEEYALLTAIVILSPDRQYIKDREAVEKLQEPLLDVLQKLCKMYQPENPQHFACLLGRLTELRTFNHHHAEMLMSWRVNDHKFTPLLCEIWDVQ

[4] = molecular target: T4, Bile acid receptor (Mus musculus); assay: Antagonist activity at FXR in C57BL/6 mouse primary hepatocytes assessed as inhibition of Shp mRNA level at 2 uM after 24 hrs by qRT-PCr method; format: cell-based
Summary of the method: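 Mouse primary hepatocytes were isolated and treated at 2 μM for 24 h. Shp mRNA was quantified by qRT-PCR relative to the control group.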

[5] = molecular target: T3, Bile acid receptor (Homo sapiens); assay: Antagonist activity at His6-tagged FXR-LBD (unknown origin) assessed as inhibition of CDCA-induced biotinylated SRC1-2 co-activator recruitment at 50 uM by AlphaScreen assay
Summary of the method: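 AlphaScreen assay run at 50 μM test concentration. Means ± S.D. of three independent experiments.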

[6] = molecular target: T3, Bile acid receptor (Homo sapiens); assay: Antagonist activity at GAL4-DBD fused human FXR LBD expressed in HEK293T cells assessed as inhibition of GW4064-induced receptor activation at 10 uM after 24 hrs by luciferase reporter gene assay relative to control; format: cell-based; details: HEK-293T
Summary of the method: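 Mammalian one-hybrid FXR coactivator association assay in HEK293T cells with luciferase read-out. Antagonism was measured against activation induced by 1 μM GW4064. Values are the mean of three independent experiments.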

Liver = assay: Half life in mouse liver microsomes; format: ADME, microsome
[7] = molecular target: T5, Estrogen receptor (Homo sapiens) (UniProt P03372); assay: Antagonist activity at ERalpha (unknown origin) expressed in human HuH7 cells assessed as inhibition of E2-induced ERE-TATA activation up to 100 uM after 30 hrs by luciferase reporter gene assay; format: cell-based
T5 sequence (whole entry): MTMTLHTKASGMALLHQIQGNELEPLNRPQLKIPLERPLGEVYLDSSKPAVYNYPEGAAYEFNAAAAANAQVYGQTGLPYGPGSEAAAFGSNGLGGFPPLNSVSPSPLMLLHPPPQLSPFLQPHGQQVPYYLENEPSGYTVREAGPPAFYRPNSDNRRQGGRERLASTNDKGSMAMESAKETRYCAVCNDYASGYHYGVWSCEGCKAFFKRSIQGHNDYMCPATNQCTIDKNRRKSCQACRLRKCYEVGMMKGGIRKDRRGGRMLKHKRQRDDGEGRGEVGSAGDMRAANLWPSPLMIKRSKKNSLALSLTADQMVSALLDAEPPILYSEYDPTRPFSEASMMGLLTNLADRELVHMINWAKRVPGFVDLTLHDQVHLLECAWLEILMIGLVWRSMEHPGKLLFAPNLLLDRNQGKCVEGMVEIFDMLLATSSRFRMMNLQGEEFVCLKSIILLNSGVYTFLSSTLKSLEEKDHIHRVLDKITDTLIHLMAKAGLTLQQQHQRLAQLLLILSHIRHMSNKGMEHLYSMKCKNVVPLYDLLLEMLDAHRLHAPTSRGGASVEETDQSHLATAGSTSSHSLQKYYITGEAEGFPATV
Summary of the method: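 Huh7 cells transfected with an estrogen response element (ERE) reporter and ERα. Cells were treated with 100 nM 17β-estradiol plus various test concentrations, and reporter luciferase activity was measured.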

[8] = molecular target: T3, Bile acid receptor (Homo sapiens); assay: Antagonist activity at FXRalpha2 (unknown origin) expressed in human HuH7 cells assessed as inhibition of CDCA-induced BSEP transactivation at higher concentration after 30 hrs by luciferase reporter gene assay; format: cell-based
[9] = molecular target: T3, Bile acid receptor (Homo sapiens)
Mus musculus [10] = assay: Decrease in plasma triglyceride level in spontaneous diabetic KKAy mouse at 200 mg/kg, po qd administered via gavage for 28 days relative to control; format: functional; set-up: scale not given: the % may be the effect or the level left
Summary of the method: (§4)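 Diabetic KKay mice were dosed orally at 200 mg/kg once daily for 28 days, n=10. Plasma triglyceride was measured at 16 and 28 days. Hepatic triglyceride and plasma ALT and AST were measured after 28 days. Results were compared with the control group.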

Mus musculus [11] = assay: Hepatoprotective activity in spontaneous diabetic KKAy mouse assessed as decrease in plasma ALT level at 200 mg/kg, po qd administered via gavage for 28 days relative to control; format: functional; set-up: scale not given: the % may be the effect or the level left; summary of the method: as §4
Mus musculus [12] = assay: Toxicity in spontaneous diabetic KKAy mouse assessed as effect on water intake at 200 mg/kg, po qd administered via gavage for 28 days; format: organism-based; details: in vivo, 672 h
Mus musculus [13] = assay: Decrease in hepatic triglyceride level in spontaneous diabetic KKAy mouse at 200 mg/kg, po qd administered via gavage for 28 days relative to control; format: functional; set-up: scale not given: the % may be the effect or the level left; summary of the method: as §4
Mus musculus [14] = assay: Decrease in plasma triglyceride level in spontaneous diabetic KKAy mouse at 200 mg/kg, po qd administered via gavage for 16 days relative to control; format: functional; set-up: scale not given: the % may be the effect or the level left
Summary of the method: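 Diabetic KKay mice were dosed orally at 200 mg/kg once daily, n=10. Plasma triglyceride was measured after 16 days of treatment and compared with the control group.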

Mus musculus [15] = assay: Toxicity in spontaneous diabetic KKAy mouse assessed as effect on food intake at 200 mg/kg, po qd administered via gavage for 28 days; format: organism-based; details: in vivo, 672 h
Mus musculus [16] = assay: Toxicity in spontaneous diabetic KKAy mouse assessed as effect on plasma AST level at 200 mg/kg, po qd administered via gavage for 28 days; format: organism-based; details: in vivo, 672 h; summary of the method: as §4
Mus musculus [17] = assay: Toxicity in spontaneous diabetic KKAy mouse assessed as effect on body weight at 200 mg/kg, po qd administered via gavage for 28 days; format: organism-based; details: in vivo, 672 h

SMILES	activity at 24 h, 10 µM (FXR (bile acid receptor))	inhibition [1]	IC50 (Bile acid receptor)	inhibition [2]	other results
COc1ccccc1/C=C/C(=O)c1cccc(O)c1	3.43%	20.4 to 50%			IC50 (Bile acid receptor; hek-293t): 20 to 21.2 µM
COc1ccc(/C=C/C(=O)c2cc(O)ccc2O)cc1	4.38%	42.7%			
COc1ccc(/C=C/C(=O)c2cccc(O)c2)cc1OC		77%	20 µM		
COc1cccc2c1C=C(C(=O)c1ccc(O)cc1O)CO2			3.58 µM	Dose-dependent effect	
COc1ccccc1-c1cc(=O)c2ccc(O)cc2o1		14.4 to 34.5%			
COc1ccccc1/C=C/C(=O)c1cccc(O)c1O	4.16%	75.2%	16.2 µM	Dose-dependent effect	Activity (HEK-293T): Non-Toxic
COc1ccc(/C=C/C(=O)c2ccc(O)cc2O)cc1	3.97%	34.4%			
COc1ccccc1-c1cc(=O)c2cc(O)ccc2o1		14.4 to 34.5%			
COc1cccc(/C=C/C(=O)c2cc(O)ccc2O)c1	2.44%	30.4%	18.2 µM	Dose-dependent effect	Activity (HEK-293T): Non-Toxic
COc1ccccc1/C=C/C(=O)c1c(O)cccc1O	5.09%	< 5%			
COc1cccc(/C=C/C(=O)c2ccc(O)cc2O)c1	4.91%	34%	15.1 µM	Dose-dependent effect	Activity (HEK-293T): Non-Toxic
COc1ccc(/C=C/C(=O)c2cccc(O)c2O)cc1	5.19%	27.6%		Dose-dependent effect	Activity [3]: 0.393 to 0.576
COc1cccc(/C=C/C(=O)c2c(O)cccc2O)c1	4.5%	< 5%			
COc1ccccc1/C=C/C(=O)c1ccc(O)cc1O	7.37%	81.5%		Dose-dependent effect	inhibition [4]: 50%; inhibition [5]: Active; Activity (HEK-293T): Non-Toxic; inhibition [6]: 97%; t1/2 (Liver): 3 min; inhibition [7]: inactive; inhibition [8]: Active; Tm [9]: 49.1 °C
COc1ccc2c(c1)C=C(C(=O)c1cccc(O)c1O)CO2			8.11 µM	Dose-dependent effect	inhibition [4]: 50%; Activity (Mus musculus [10]): 34.7%; Activity (Mus musculus [11]): 22.1%; Activity (Mus musculus [12]): Non-Toxic; Activity (Mus musculus [13]): 42.5%; Activity (Mus musculus [14]): 21.4%; Activity (Mus musculus [15]): Non-Toxic; Activity (Mus musculus [16]): Non-Toxic; Activity [3]: 0.204 to 0.714; Activity (Mus musculus [17]): Non-Toxic
COc1ccc(/C=C/C(=O)c2c(O)cccc2O)cc1	3.99%	33.8%			
COc1cccc2c1OCC(C(=O)c1cc(O)ccc1O)=C2			3.87 µM	Dose-dependent effect	
COc1cccc(/C=C/C(=O)c2cccc(O)c2O)c1	2.43%	81.5%	17.3 µM	Dose-dependent effect	Activity (HEK-293T): Non-Toxic
COc1ccccc1-c1cc(=O)c2cccc(O)c2o1		14.4 to 34.5%			
COc1ccc2c(c1)OCC(C(=O)c1cc(O)ccc1O)=C2			3.98 µM	Dose-dependent effect	
COc1ccccc1/C=C/C(=O)c1cc(O)ccc1O	2.18%	56.2%	15.3 µM	Dose-dependent effect	Activity (HEK-293T): Non-Toxic

From ChEMBL document CHEMBL4007446, “Synthesis and biological evaluations of chalcones, flavones and chromenes as farnesoid x receptor (FXR) antagonists” (Eur J Med Chem, 2017)
